Experimental data: ChEMBL document CHEMBL1123080, “Synthesis and antiviral activity of the carbocyclic analogues of (E)-5-(2-halovinyl)-2'-deoxyuridines and (E)-5-(2-halovinyl)-2'-deoxycytidines” (1985)
Converted amounts (≈) assume the structure as drawn.

Tested on: Vaccinia virus
Assay: Minimum inhibitory concentration (MIC) required to reduce vaccinia virus induced cytopathogenicity in primary rabbit kidney cell cultures
Assay type: functional
Conditions: Orthopoxvirus vaccinia
Outline: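 Primary rabbit kidney cell cultures were infected with virus and treated with compound. The MIC is the concentration that reduces virus-induced cytopathogenicity by 50%. Cytotoxicity was scored as microscopically visible alteration of normal cell morphology, with 400 μg/mL the highest concentration tested.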

Row | Structure (SMILES) | MIC50 [µg/mL]
1 | NC1NC(=O)N([C@H]2C[C@H](O)[C@@H](CO)O2)C=C1/C=C/Br (some centres not stated) | 200 (≈ 598 µM)
2 | O=c1[nH]c(=O)n([C@H]2C[C@@H](CO)[C@H](O)C2)cc1/C=C/Br | 300 (≈ 906 µM)
3 | Nc1nc(=O)n(C2CC(O)C(CO)C2)cc1/C=C/Br (configuration not stated) | > 200
4 | O=c1[nH]c(=O)n(C2CC(O)C(CO)C2)cc1/C=C/I (configuration not stated) | 300 (≈ 793 µM)
5 | O=c1[nH]c(=O)n([C@H]2C[C@H](O)[C@@H](CO)O2)cc1I [IDOXURIDINE] | 0.2 (≈ 0.565 µM)
6 | O=c1[nH]c(=O)n([C@@H]2C[C@H](CO)[C@@H](O)C2)cc1I | 20 (≈ 56.8 µM)
7 | O=c1[nH]c(=O)n([C@H]2C[C@H](O)[C@@H](CO)O2)cc1/C=C/I | 7 (≈ 18.4 µM)
